Results collected from several papers.
Each line is one published result; the experiments were not run side by side.
Read-out: cell growth or viability

| SMILES | cell line | method | time | IC50 |
| --- | --- | --- | --- | --- |
| CN1C(=O)/C(=N\NC(=O)c2cc3ccccc3[nH]2)c2ccccc21 | ZR75 |  |  | 1.53 µM |
| CC(C)C[C@H](NC(=O)[C@H](Cc1ccccc1)NC(=O)c1cnccn1)B(O)O | CAKI-2 | ATP luminescence |  | 0.024 µM |
| CCCCC(C(=O)COc1c(F)c(F)cc(F)c1F)n1cc([C@](C)(CC(C)C)NCc2ccc3ncccc3c2)nn1 (stereo partly shown) | BESM |  | 72 h | > 10 µM |
| O=C(Nc1ccc2[nH]ncc2c1)c1cccc(NC(=S)Nc2cc(C(F)(F)F)cc(C(F)(F)F)c2)c1 | KM12 | ATP luminescence | 72 h | 19.6 µM |
| CCCCC(C(=O)COc1c(F)c(F)cc(F)c1F)n1cc([C@@](C)(NCc2ccc3ncccc3c2)C2CC2)nn1 (stereo partly shown) | BESM |  | 72 h | > 10 µM |
| O=C(N/N=C1\C(=O)N(c2ccccc2)c2ccccc21)c1cc2ccccc2[nH]1 | ZR75 |  |  | 1.32 µM |
| O=C(Nc1cccc(C(=O)Nc2ccc3[nH]ncc3c2)c1)Nc1ccccc1Cl | KM12 | ATP luminescence | 72 h | > 50 µM |
| CCC(C(=O)COc1c(F)c(F)cc(F)c1F)n1cc([C@](C)(CC(C)C)NCc2ccc3ncccc3c2)nn1 (stereo partly shown) | BESM |  | 72 h | > 10 µM |
| CC(C)C(=O)Nc1ccc([N+](=O)[O-])c(C(F)(F)F)c1 | Hep3B | CCK-8 | 48 h | > 50 µM |
| O=C(Nc1ccc(Br)cc1)Nc1cccc(C(=O)Nc2ccc3[nH]ncc3c2)c1 | KM12 | ATP luminescence | 72 h | > 50 µM |
| CCCCC/C=C/C(=O)CCc1ccc(O)c(OC)c1 | COR-L23 | SRB |  | 16.2 µM |
| O=C1Nc2ccccc2/C1=N/NC(=O)c1cc2ccccc2[nH]1 | ZR75 |  |  | 22.7 µM |
| O=C(Nc1ccc(I)cc1)Nc1cccc(C(=O)Nc2ccc3[nH]ncc3c2)c1 | KM12 | ATP luminescence | 72 h | > 50 µM |
| CC(=O)Oc1ccc2c(c1)C(C)=CC(C)(C)N2Cc1ccccc1 | Hep3B | MTT | 72 h | 8 µM |
| O=C(Nc1cccc(C(=O)Nc2ccc3[nH]ncc3c2)c1)Nc1ccccc1F | KM12 | ATP luminescence | 72 h | 48.3 µM |
| O=C1NC(=NCc2cccs2)S/C1=C\c1ccc2ncccc2c1 | SR |  |  | 0.372 µM |

| SMILES | cell line | method | time | IC50 |
| --- | --- | --- | --- | --- |
| COc1cc2c(Oc3ccc(NC(=O)C4(C(=O)Nc5ccc(F)cc5)CC4)cc3F)ccnc2cc1OCCCN1CCOCC1 | Rh41 |  | 72 h | 0.59 µM |
| CCCCC(C(=O)COc1c(F)c(F)cc(F)c1F)n1cc([C@@](C)(NCc2ccc3ncccc3c2)C2CCC2)nn1 (stereo partly shown) | BESM |  | 72 h | > 10 µM |
| COc1ccc2c(c1)/C(=N/NC(=O)c1cc3ccccc3[nH]1)C(=O)N2 | ZR75 |  |  | 17.9 µM |
| O=C(Nc1cccc(C(=O)Nc2ccc3[nH]ncc3c2)c1)Nc1cccc(C(F)(F)F)c1 | KM12 | ATP luminescence | 72 h | 39.5 µM |
| O=C1Nc2ccc(F)cc2/C1=N/NC(=O)c1cc2ccccc2[nH]1 | ZR75 |  |  | > 30 µM |
| COc1cc2nccc(Oc3ccc(NC(=O)C4(C(=O)Nc5ccc(F)cc5)CC4)cc3)c2cc1OC | Rh41 |  | 72 h | 2.4 µM |
| O=C(/C=C/C=C/c1ccc2c(c1)OCO2)N1CCCCC1 | COR-L23 | SRB |  | 74.8 µM |
| CN1C(=O)/C(=N\NC(=O)c2cc3ccccc3[nH]2)c2cc(Cl)ccc21 | ZR75 |  |  | 0.84 µM |
| COc1cc(N2CCC(N3CCN(C)CC3)CC2)ccc1Nc1ncc(Cl)c(Nc2ccccc2S(=O)(=O)C(C)C)n1 | Rh41 |  | 72 h | 0.07 µM |
| COc1cc(Nc2nccc(-c3cnn4nc(OC)ccc34)n2)cc(C(F)(F)F)c1 | CAKI-2 | ATP luminescence |  | 0.2 µM |
| Cc1[nH]c2ccccc2c1CCNCc1ccc(/C=C/C(=O)NO)cc1 | A2780C/P | crystal violet | 48 h | 0.0088 µM |
| CN1CCN(CC(=O)Nc2cccc(C(=O)Nc3ccc4[nH]ncc4c3)c2)CC1 | KM12 | ATP luminescence | 72 h | > 50 µM |
| COc1cc(C2Oc3cc([C@H]4Oc5cc(O)cc(O)c5C(=O)[C@@H]4O)ccc3OC2CO)ccc1O (stereo partly shown) | Hep3B | CCK-8 | 72 h | 7.21 µM |
| CCCCC[C@H](O)CC(=O)CCc1ccc(O)c(OC)c1 | COR-L23 | SRB |  | 199 µM |
| O=C(Nc1cccc(F)c1)Nc1cccc(C(=O)Nc2ccc3[nH]ncc3c2)c1 | KM12 | ATP luminescence | 72 h | 41.5 µM |
